Active and inactive are the calls of the source. No cut-off for these calls is given here.
What was measured:
[1] = tested on: Hepatitis C virus; assay: Inhibition of HCV RNA replication in Huh7 cells in presence of 10% fetal calf serum; type: functional, organism-based, Hepacivirus hominis; conditions: Huh-7
[2] = tested on: Hepatitis C virus; assay: Inhibition of HCV RNA replication in Huh7 cells up to 100 uM; type: functional, organism-based; conditions: Hepacivirus hominis; Huh-7
[3] = biological target: RNA-directed RNA polymerase (Hepacivirus hominis, UniProt O39930); assay: Inhibition of HCV BK NS5B deltaC55 RNA dependent RNA polymerase; parameters: species or system Hepatitis C virus (isolate BK)
RNA-directed RNA polymerase, sequence (O39930 whole entry): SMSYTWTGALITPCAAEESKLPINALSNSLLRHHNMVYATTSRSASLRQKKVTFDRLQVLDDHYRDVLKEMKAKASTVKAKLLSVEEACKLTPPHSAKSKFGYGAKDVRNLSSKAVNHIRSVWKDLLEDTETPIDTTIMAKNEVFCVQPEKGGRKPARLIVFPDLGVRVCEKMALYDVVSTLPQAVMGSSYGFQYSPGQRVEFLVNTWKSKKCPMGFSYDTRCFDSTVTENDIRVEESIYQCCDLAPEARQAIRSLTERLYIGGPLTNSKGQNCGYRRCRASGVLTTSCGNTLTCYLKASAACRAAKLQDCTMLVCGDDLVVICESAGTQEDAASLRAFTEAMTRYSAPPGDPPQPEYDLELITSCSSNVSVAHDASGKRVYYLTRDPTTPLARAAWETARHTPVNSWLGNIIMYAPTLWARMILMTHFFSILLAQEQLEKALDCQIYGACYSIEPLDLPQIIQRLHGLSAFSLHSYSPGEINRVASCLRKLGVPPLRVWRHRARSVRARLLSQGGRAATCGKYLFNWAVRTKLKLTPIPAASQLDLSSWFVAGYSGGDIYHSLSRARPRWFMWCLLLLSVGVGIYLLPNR
Procedure, shortened: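 Purified NS5B ΔC55 enzyme from HCV genotype BK strain, assayed with heterogeneous template RNA; IC50 determined with a modified literature protocol.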

[4] = Partition coefficient, log D at pH 7.4; conditions: octanol/water

Row | SMILES | EC50 [1] | Activity [2] | IC50 [3] | logD [4]
1 | O=C(O)c1ccc2c(C3CCCCC3)c(-c3ccccc3)n(CC(=O)N3CCOCC3)c2c1 | 0.8 µM | – | – | –
2 | COc1ccc(-c2nc(/C=C/C(=O)O)cn2C2CCCCC2)cc1 | – | inactive | 77.3 µM | –
3 | CN(C)C(=O)Cn1c(-c2ccccc2)c(C2CCCCC2)c2ccc(C(=O)O)nc21 | 9.8 µM | – | 0.32 µM | 1.1
4 | O=C(O)c1c[nH]c2c(C3CCCCC3)c(-c3ccccc3)nc-2c1 | 48.2 µM | – | 1.9 µM | 2.5
5 | O=C(O)c1ccc2c(C3CCCCC3)c(-c3ccccc3)[nH]c2n1 | 16.8 µM | – | 0.15 µM | 3.3
6 | CN(C)C(=O)Cn1c(-c2ccccc2)c(C2CCCCC2)c2cc(C(=O)O)sc21 | 9.5 µM | – | 0.23 µM | –
7 | COc1ccc(-c2nc3cc(C(=O)O)ccc3n2C2CCCCC2)cc1 | > 50 µM | – | 11.2 µM | –
8 | O=C(O)c1ccc2c(C3CCCCC3)c(-c3ccccc3)[nH]c2c1 | 6.7 µM | – | – | –
9 | O=C(O)c1cc2nc(-c3ccccc3)n(C3CCCCC3)c2[nH]1 | – | inactive | > 50 µM | –
10 | O=C(O)c1ccc2c(c1)nc(-c1ccccc1)n2C1CCCCC1 | > 50 µM | – | 6.5 µM | –
11 | CN(C)C(=O)Cn1c(-c2ccccc2)c(C2CCCCC2)c2ncc(C(=O)O)cc21 | > 50 µM | – | 2.2 µM | 0.8
12 | CN(C)C(=O)Cn1c(-c2ccccc2)c(C2CCCCC2)c2sc(C(=O)O)cc21 | 2.9 µM | – | 0.058 µM | –
13 | O=C(O)c1cc2[nH]c(-c3ccccc3)c(C3CCCCC3)c2s1 | 11.2 µM | – | 0.066 µM | 3.4
14 | O=C(O)c1ccc2nc(-c3ccccc3)c(C3CCCCC3)cc2c1 | – | inactive | 4.8 µM | –
15 | O=C(O)c1ccc2cc(C3CCCCC3)c(-c3ccccc3)nc2c1 | – | inactive | > 50 µM | –
16 | O=C(O)c1cc2c(C3CCCCC3)c(-c3ccccc3)[nH]c2s1 | 19.5 µM | – | 0.12 µM | –
17 | O=C(O)c1cc2c(nc(-c3ccccc3)n2C2CCCCC2)s1 | – | inactive | 13.8 µM | –
18 | O=C(O)c1ccc2c(C3CCCCC3)c(-c3ccccc3)cn2c1 | – | inactive | 0.094 µM | –
19 | O=C(O)c1cc2nc(-c3ccccc3)n(C3CCCCC3)c2s1 | – | inactive | 17.2 µM | –

— ChEMBL document CHEMBL1146030, “Identification of thieno[3,2-b]pyrroles as allosteric inhibitors of hepatitis C virus NS5B polymerase” (Bioorg Med Chem Lett, 2006)
